Test results from article PMC5183561 (European journal of pharmacology, 2016).
Read-outs that look alike come from different tables or passages of the source. Where no end group is shown, it is not given here. [ ]: non-standard residue; d: D form. Dmt = Cc1cc(O)cc(C)c1C[C@H](N)C(=O)O; PWT2 core = not defined here

What was measured:
[1] = molecular target: T1, recombinant human kappa opioid receptor (Homo sapiens, UniProt P41145); test: Displacement binding of [3H]-DPN, CHOkappa cell membranes; settings: vs [Dmt^1]N/OFQ(1-13)-NH2
T1 sequence (P41145 whole entry): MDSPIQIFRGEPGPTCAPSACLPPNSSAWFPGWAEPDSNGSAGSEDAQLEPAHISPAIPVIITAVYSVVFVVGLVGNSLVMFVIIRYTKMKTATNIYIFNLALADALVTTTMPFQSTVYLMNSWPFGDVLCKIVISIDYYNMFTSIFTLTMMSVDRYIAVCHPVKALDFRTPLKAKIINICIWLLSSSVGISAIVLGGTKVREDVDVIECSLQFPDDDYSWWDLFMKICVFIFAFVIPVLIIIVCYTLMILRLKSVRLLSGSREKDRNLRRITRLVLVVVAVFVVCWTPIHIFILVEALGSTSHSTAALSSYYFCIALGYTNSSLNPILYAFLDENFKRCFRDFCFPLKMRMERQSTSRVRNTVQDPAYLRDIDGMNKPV

[2] = molecular target: T2, human recombinant NOP receptor (Homo sapiens, UniProt P41146); test: Stimulated [35S]GTPγS binding, CHONOP membranes; assay type: biochemical; settings: intrinsic activity, N/OFQ = 1.00, n≥5
T2 sequence (P41146 whole entry): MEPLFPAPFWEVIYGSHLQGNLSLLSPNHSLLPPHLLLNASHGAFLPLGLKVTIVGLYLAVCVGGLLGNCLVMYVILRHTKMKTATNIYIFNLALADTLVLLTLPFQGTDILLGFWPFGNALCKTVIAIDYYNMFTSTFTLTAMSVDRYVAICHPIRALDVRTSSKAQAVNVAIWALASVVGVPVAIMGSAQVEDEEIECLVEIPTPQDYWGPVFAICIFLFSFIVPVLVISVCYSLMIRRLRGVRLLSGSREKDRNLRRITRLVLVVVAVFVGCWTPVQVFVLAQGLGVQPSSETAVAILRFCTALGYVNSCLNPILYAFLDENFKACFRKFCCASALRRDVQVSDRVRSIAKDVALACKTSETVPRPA

[3] = molecular target: recombinant human mu opioid receptor (Homo sapiens, UniProt P35372); test: Stimulated [35S]GTPγS binding, CHOmu membranes; assay type: biochemical
Chain of recombinant human mu opioid receptor (P35372 whole entry): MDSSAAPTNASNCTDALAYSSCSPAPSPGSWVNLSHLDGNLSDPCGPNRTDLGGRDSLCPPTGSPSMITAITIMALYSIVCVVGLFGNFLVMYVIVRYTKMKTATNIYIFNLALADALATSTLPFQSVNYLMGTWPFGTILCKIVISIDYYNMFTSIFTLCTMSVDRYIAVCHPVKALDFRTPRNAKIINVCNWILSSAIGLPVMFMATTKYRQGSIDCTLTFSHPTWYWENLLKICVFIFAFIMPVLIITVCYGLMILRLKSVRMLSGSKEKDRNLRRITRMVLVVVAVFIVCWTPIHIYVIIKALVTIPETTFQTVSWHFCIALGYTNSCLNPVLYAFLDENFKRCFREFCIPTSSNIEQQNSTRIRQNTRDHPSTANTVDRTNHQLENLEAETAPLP

[4] = molecular target: T1, recombinant human kappa opioid receptor; test: Stimulated [35S]GTPγS binding, CHOkappa membranes; assay type: biochemical
[5] = molecular target: recombinant human delta opioid receptor (Homo sapiens, UniProt P41143); test: Stimulated [35S]GTPγS binding, CHOdelta membranes; assay type: biochemical; settings: intrinsic activity, DPDPE = 1.00, n≥5
Chain of recombinant human delta opioid receptor (P41143 whole entry): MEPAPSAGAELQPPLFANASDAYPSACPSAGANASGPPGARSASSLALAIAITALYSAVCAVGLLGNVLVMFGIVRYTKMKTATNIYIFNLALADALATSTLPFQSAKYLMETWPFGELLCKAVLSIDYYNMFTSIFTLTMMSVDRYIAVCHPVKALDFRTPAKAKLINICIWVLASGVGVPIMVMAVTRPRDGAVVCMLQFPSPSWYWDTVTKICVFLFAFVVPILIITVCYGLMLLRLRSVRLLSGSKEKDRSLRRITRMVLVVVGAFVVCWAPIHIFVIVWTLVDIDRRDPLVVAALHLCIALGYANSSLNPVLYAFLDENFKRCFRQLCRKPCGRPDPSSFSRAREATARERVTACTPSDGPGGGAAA

[6] = molecular target: T2, human recombinant NOP receptor; test: Calcium mobilization, CHO cells coexpressing NOP and Gαqi5; assay type: cell-based
[7] = molecular target: human recombinant mu receptor (Homo sapiens, UniProt P35372); test: Calcium mobilization, CHO cells coexpressing mu and Gαqi5; assay type: cell-based
Chain of human recombinant mu receptor (P35372 whole entry): as the sequence (P35372 whole entry) above

[8] = molecular target: human recombinant kappa receptor (Homo sapiens, UniProt P41145); test: Calcium mobilization, CHO cells coexpressing kappa and Gαqi5; assay type: cell-based; settings: intrinsic activity, dynorphin A = 1.00
Chain of human recombinant kappa receptor (P41145 whole entry): as the sequence (P41145 whole entry) above

[9] = molecular target: delta receptor (Homo sapiens, UniProt P41143); test: Calcium mobilization, CHO cells coexpressing delta and GαqG66Di5; assay type: cell-based
Chain of delta receptor (P41143 whole entry): as the sequence (P41143 whole entry) above

[10] = molecular target: NOP-RLuc/Gβ1-RGFP (Homo sapiens, UniProt P41146); test: BRET NOP/G-protein interaction, HEK-293 membranes; assay type: biochemical
[11] = molecular target: mu-RLuc/Gβ1-RGFP (Homo sapiens, UniProt P35372); test: BRET mu/G-protein interaction, SH-SY5Y membranes; assay type: biochemical; settings: intrinsic activity, dermorphin = 1.00
[12] = molecular target: NOP-RLuc/β-arrestin 2-RGFP (Homo sapiens, UniProt P41146); test: BRET NOP/β-arrestin 2 interaction, HEK-293 whole cells; assay type: cell-based
[13] = molecular target: mu-RLuc/β-arrestin 2-RGFP (Homo sapiens, UniProt P35372); test: BRET mu/β-arrestin 2 interaction, SH-SY5Y whole cells; assay type: cell-based; settings: intrinsic activity, dermorphin = 1.00, inactive = inactive up to 1 μM
[14] = tested on: rhesus monkeys (Macaca mulatta); test: Warm water tail-withdrawal assay in monkeys; assay type: in vivo; settings: n = 4; for duration of antinociception: 50°C water
[15] = tested on: rhesus monkeys (Macaca mulatta); test: Scratching responses in monkeys after intrathecal administration; assay type: in vivo; settings: 3 nmol i.t., any time point, n = 4
[16] = tested on: rhesus monkeys (Macaca mulatta); test: Overt side effects; assay type: in vivo; settings: 0.3-3 nmol i.t.
[17] = tested on: NOP and classical opioid receptors; test: Receptor binding studies, summary over all four receptors; parameters: species or system human; settings: at all receptors (NOP, mu, kappa, delta), vs [Dmt^1]N/OFQ(1-13)-NH2
Procedure, shortened: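 CHO membranes expressing human receptors (20–40 μg protein) were incubated 1 h at room temperature in 50 mM Tris, 0.5% BSA with test compound (1 pM–10 μM). […] Bound ligand was collected by filtration on PEI-soaked GF/B filters.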

[18] = tested on: NOP and classical opioid receptors; test: Calcium mobilization, summary over the four cell lines; assay type: cell-based, human
[19] = tested on: NOP over opioid receptors; test: In vitro functional assays, NOP selectivity summary; parameters: species or system human; settings: range over functional assays
[20] = molecular target: T3, human recombinant mu opioid receptor (human, UniProt P35372 1-400); test: cell-based or functional assay
T3 sequence (P35372 whole entry): as the sequence (P35372 whole entry) above

[21] = molecular target: human recombinant N/OFQ (NOP) receptor (human, UniProt P41146 1-370); test: radioligand binding
Chain of human recombinant N/OFQ (NOP) receptor (P41146 whole entry): as the sequence (P41146 whole entry) above

[22] = molecular target: T3, human recombinant mu opioid receptor; test: radioligand binding
[23] = molecular target: T3, human recombinant mu opioid receptor; test: radioligand binding; remark: listed apart in the source
[24] = molecular target: human recombinant kappa opioid receptor (human, UniProt P41145 1-380); test: radioligand binding
Chain of human recombinant kappa opioid receptor (P41145 whole entry): as the sequence (P41145 whole entry) above

[25] = molecular target: human recombinant delta opioid receptor (human, UniProt P41143 1-372); test: radioligand binding
Chain of human recombinant delta opioid receptor (P41143 whole entry, stated change not applied): as the sequence (P41143 whole entry) above

[26] = agonist stimulated over basal specific binding, mean ± S.E.M.

Cc1cc(O)cc(C)c1C[C@H](N)C(=O)NCC(=O)NCC(=O)N[C@@H](Cc1ccccc1)C(=O)N[C@H](C(=O)NCC(=O)N[C@@H](C)C(=O)N[C@@H](CCCNC(=N)N)C(=O)N[C@@H](CCCCN)C(=O)N[C@@H](CO)C(=O)N[C@@H](C)C(=O)N[C@@H](CCCNC(=N)N)C(=O)N[C@@H](CCCCN)C(=O)N[C@@H](CSC1CC(=O)N(CCC(=O)NCCCN(CCCCN(CCCNC(=O)CCN2C(=O)CC(SC[C@H](NC(=O)[C@H](CCCCN)NC(=O)[C@H](CCCNC(=N)N)NC(=O)[C@H](C)NC(=O)[C@H](CO)NC(=O)[C@H](CCCCN)NC(=O)[C@H](CCCNC(=N)N)NC(=O)[C@H](C)NC(=O)CNC(=O)[C@@H](NC(=O)[C@H](Cc3ccccc3)NC(=O)CNC(=O)CNC(=O)[C@@H](N)Cc3c(C)cc(O)cc3C)[C@@H](C)O)C(N)=O)C2=O)CCCNC(=O)CCN2C(=O)CC(SC[C@H](NC(=O)[C@H](CCCCN)NC(=O)[C@H](CCCNC(=N)N)NC(=O)[C@H](C)NC(=O)[C@H](CO)NC(=O)[C@H](CCCCN)NC(=O)[C@H](CCCNC(=N)N)NC(=O)[C@H](C)NC(=O)CNC(=O)[C@@H](NC(=O)[C@H](Cc3ccccc3)NC(=O)CNC(=O)CNC(=O)[C@@H](N)Cc3c(C)cc(O)cc3C)[C@@H](C)O)C(N)=O)C2=O)CCCNC(=O)CCN2C(=O)CC(SC[C@H](NC(=O)[C@H](CCCCN)NC(=O)[C@H](CCCNC(=N)N)NC(=O)[C@H](C)NC(=O)[C@H](CO)NC(=O)[C@H](CCCCN)NC(=O)[C@H](CCCNC(=N)N)NC(=O)[C@H](C)NC(=O)CNC(=O)[C@@H](NC(=O)[C@H](Cc3ccccc3)NC(=O)CNC(=O)CNC(=O)[C@@H](N)Cc3c(C)cc(O)cc3C)[C@@H](C)O)C(N)=O)C2=O)C1=O)C(N)=O)[C@@H](C)O (stereo partly shown) [PWT2-[Dmt^1], PWT2-[Dmt^1]N/OFQ(1-13)]
loss of affinity at kappa compared to parent compound [1]: ~ 18 fold | α ± S.E.M. NOP [2]: 1.23 ± 0.13 | Emax as stimulation factor, mu [3, 26]: 2.84 ± 0.11 fold | α ± S.E.M. mu ([3]; intrinsic activity, dermorphin = 1.00, n≥5): 0.98 ± 0.07 | Emax as stimulation factor, kappa [4, 26]: 2.43 ± 0.08 fold | α ± S.E.M. kappa ([4]; intrinsic activity, dynorphin A = 1.00, n≥5): 1.40 ± 0.11 | α ± S.E.M. delta [5]: 0.87 ± 0.07 | reduced potency compared to N/OFQ ([6]; NOP): 58 fold | α ± S.E.M. NOP ([6]; intrinsic activity, N/OFQ = 1.00): 0.98 ± 0.08 | Emax ([7]; CHO, read-out: maximal effects over basal, mu): 283 ± 3% | α ± S.E.M. mu ([7]; calcium mobilization, intrinsic activity, dermorphin = 1.00): 0.87 ± 0.04 | lower potency compared to dermorphin ([7]; calcium mobilization, mu): 23 fold | α ± S.E.M. kappa [8]: 0.86 ± 0.03 | potency lower than DPDPE ([9]; delta): 23 fold | α ± S.E.M. delta ([9]; intrinsic activity, DPDPE = 1.00): 0.80 ± 0.08 | α ± S.E.M. NOP, Gβ1-protein [10]: 1.04 ± 0.04 | α ± S.E.M. mu, Gβ1-protein [11]: 1.43 ± 0.12 | α ± S.E.M. NOP, β-arrestin2 [12]: 0.58 ± 0.10 | α ± S.E.M. mu, β-arrestin2 [13]: 0.82 ± 0.07 | duration of antinociception ([14]; 0.3 nmol i.t.): 2 h | duration of antinociception ([14]; 1 nmol i.t.): 6 h | duration of antinociception ([14]; 3 nmol i.t.): 24 h | scratching responses in 15-min observation period [15]: did not significantly elicit scratching responses | overt side effects including sedation or motor impairment [16]: did not cause any overt side effects | lower affinity than the parent peptide [17]: approximately 10 fold | reduced potency compared to [Dmt^1]N/OFQ(1-13)-NH2 [18]: 3 to 30 fold | NOP selectivity in in vitro functional assays [19]: 2 – 10 fold

O=C1CC[C@@]2(O)[C@H]3Cc4ccc(O)c5c4[C@@]2(CCN3CC2CC2)[C@H]1O5 [naltrexone, Naltrexone, reference compound]
effect of antagonist on i.t. PWT2-[Dmt^1] (3 nmol)-induced antinociception ([14]; naltrexone 0.03 mg/kg s.c., given 1 h 10 min after PWT2-[Dmt^1]): inactive

B1: [Dmt^1]N/OFQ(1-13)-NH2 (peptide)
peptide: [Dmt]GGFTGARKSARK-NH2
modifications: N-terminus assumed
SMILES: Cc1cc(O)cc(C)c1C[C@H](N)C(=O)NCC(=O)NCC(=O)N[C@@H](Cc1ccccc1)C(=O)N[C@H](C(=O)NCC(=O)N[C@@H](C)C(=O)N[C@@H](CCCNC(=N)N)C(=O)N[C@@H](CCCCN)C(=O)N[C@@H](CO)C(=O)N[C@@H](C)C(=O)N[C@@H](CCCNC(=N)N)C(=O)N[C@@H](CCCCN)C(N)=O)[C@@H](C)O
stimulation of [^35S]GTPγS binding, CHO mu membranes: Emax as stimulation factor [20]: 3.06 fold | pKi [21]: 10.4 | pKi [22]: 10.4 | pKi [23]: 10 | pKi [24]: 10.4 | pKi [25]: 9.99

B2: PWT2-[Dmt^1]N/OFQ(1-13) (peptide)
peptide: [Dmt]GGFTGARKSARKC(PWT2 core)-NH2
modifications: reading uncertain; also: Cys14 joined to the PWT2 core by thio-Michael reaction
stimulation of [^35S]GTPγS binding, CHO mu membranes: Emax as stimulation factor [20]: 2.84 fold | pKi [21]: 9.13 | pKi [23]: 9.25 | pKi [24]: 9.13 | pKi [25]: 8.42

B3: Dermorphin (peptide)
peptide: YAFGYPS
stimulation of [^35S]GTPγS binding, CHO mu membranes: Emax as stimulation factor [20]: 2.88 fold
